Test results reported in publication PMC11551477 (Pharmacology Research & Perspectives, 2024).
Read-outs that look alike come from different tables or passages of the source.

Assays:
[1] = 20 mg repeated, fed, NCA, cited from earlier work
[2] = test system: hyperuricemia including gout; settings: pediatric patients weighing <40 kg and ≥40 kg; cited from earlier work
[3] = cited from earlier work
[4] = healthy Japanese adult males, NCA; cited from earlier work
[5] = standard NCA analysis; cited from earlier work
[6] = Post hoc estimates of steady-state PK parameters from the PopPK final model; type: in vivo, human (Japanese pediatric patients and adult population); settings: for CLss/F (apparent total body clearance at steady state) / Dose‐normalized AUCτ,ss / Dose‐normalized C max,ss: fed, mean ± SD
In short: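 Steady-state parameters were derived by post hoc estimation from the final PopPK model, assuming each study's dose given once daily to fed subjects. Pediatric estimates used the original maintenance doses: 20 mg for <40 kg and 40 mg for ≥40 kg. CL/F was also expressed per body weight. Outputs were CLss/F, Cmax,ss and AUCτ,ss, compared with the adult population.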

[7] = Integrated PopPK analysis; type: in vivo, human (Japanese pediatric patients and adult population)
In short: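 Plasma concentrations (2611 samples, 142 Japanese subjects) were pooled from six oral-dosing studies: pediatric patients aged 6–18 y on once-daily doses for 52 weeks, healthy adult males, and fed adults with normal, mild or moderately impaired renal function. Assays were LC–MS/MS (LLOQ 0.5 ng/mL) or HPLC (LLOQ 4 ng/mL). Points with |CWRES| >6 were excluded. Model: linear two-compartment, first-order absorption with lag and first-order elimination. Covariate selection was forward (p<.05) then backward (p<.01), with condition number ≤1000. Evaluation used bootstrap and pc-VPC.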

[8] = test system: plasma protein (mainly albumin); settings: binds mainly to albumin; cited from earlier work
[9] = cited from earlier work; remark: listed apart in the source
[10] = mild dysfunction group (CLCr-based)
[11] = moderate renal dysfunction group (CLCr-based)
[12] = adult population (n = 113), 10–160 mg once daily
[13] = pediatric patients <40 kg (n = 10), 20 mg once daily
[14] = pediatric patients weighing <40 kg vs adult population
[15] = pediatric patients weighing ≥40 kg vs adult population
[16] = pediatric patients ≥40 kg (n = 19), 40 mg once daily
[17] = fed vs fasted, present PopPK analysis
[18] = final PopPK model, fixed effect

CLss/F (apparent total body clearance at steady state) [6, 12]: 8.27 ± 2.00 L/h
Dose‐normalized AUCτ,ss [6, 12]: 128 ± 32 ng·h/mL/mg
Dose‐normalized C max,ss [6, 12]: 30.2 ± 10.6 ng/mL/mg
CLss/F (apparent total body clearance at steady state) [6, 13]: 4.28 ± 1.20 L/h
Dose‐normalized AUCτ,ss [6, 13]: 251 ± 72 ng·h/mL/mg
Dose‐normalized C max,ss [6, 13]: 42.7 ± 7.6 ng/mL/mg
CLss/F relative to the adult population [6, 14]: 0.52 fold
Dose‐normalized AUCτ,ss relative to the adult population [6, 14]: 1.96 fold
Dose‐normalized C max,ss relative to the adult population [6, 14]: 1.41 fold
CLss/F relative to the adult population [6, 15]: 0.80 fold
Dose‐normalized AUCτ,ss relative to the adult population [6, 15]: 1.38 fold
Dose‐normalized C max,ss relative to the adult population [6, 15]: 1.18 fold
CLss/F (apparent total body clearance at steady state) [6, 16]: 6.59 ± 2.45 L/h
Dose‐normalized AUCτ,ss [6, 16]: 176 ± 75 ng·h/mL/mg
Dose‐normalized C max,ss [6, 16]: 35.7 ± 10.4 ng/mL/mg
Between-subject variability of CL/F, CV (%) ([7]; CV = SQRT(EXP(ω^2)–1) × 100): 26.2%
Between-subject variability of Ka, CV (%) ([7]; CV = SQRT(EXP(ω^2)–1) × 100): 306.3%
Between-subject variability of Q/F, CV (%) ([7]; CV = SQRT(EXP(ω^2)–1) × 100): 71.3%
Between-subject variability of V2/F, CV (%) ([7]; CV = SQRT(EXP(ω^2)–1) × 100): 25.7%
Between-subject variability of V3/F, CV (%) ([7]; CV = SQRT(EXP(ω^2)–1) × 100): 54.4%
Residual variability, CV (%) ([7]; CV = σ × 100): 36.9%
ALAG1, Bootstrap Median ([7]; bootstrap, 1000 simulations): 0.438 h
ALAG1, Bootstrap parameter estimate Mean ± SE ([7]; bootstrap, 1000 simulations): 0.441 ± 0.0210 h
CL/F, Bootstrap Median ([7]; bootstrap, 1000 simulations): 6.52 L/h
CL/F, Bootstrap parameter estimate Mean ± SE ([7]; bootstrap, 1000 simulations): 6.52 ± 0.197 L/h
CLEGFR, Bootstrap Median ([7]; bootstrap, 1000 simulations): 0.326
CLEGFR, Bootstrap parameter estimate Mean ± SE ([7]; bootstrap, 1000 simulations): 0.326 ± 0.0586
CLWGT, Bootstrap Median ([7]; bootstrap, 1000 simulations): 0.580
CLWGT, Bootstrap parameter estimate Mean ± SE ([7]; bootstrap, 1000 simulations): 0.589 ± 0.130
F1 (FED), Bootstrap Median ([7]; bootstrap, 1000 simulations): 0.839
F1 (FED), Bootstrap parameter estimate Mean ± SE ([7]; bootstrap, 1000 simulations): 0.838 ± 0.0274
Ka, Bootstrap Median ([7]; bootstrap, 1000 simulations): 3.51 h⁻¹
Ka, Bootstrap parameter estimate Mean ± SE ([7]; bootstrap, 1000 simulations): 4.24 ± 2.78 h⁻¹
Q/F, Bootstrap Median ([7]; bootstrap, 1000 simulations): 1.79 L/h
Q/F, Bootstrap parameter estimate Mean ± SE ([7]; bootstrap, 1000 simulations): 1.78 ± 0.127 L/h
V2/F, Bootstrap Median ([7]; bootstrap, 1000 simulations): 19.4 L
V2/F, Bootstrap parameter estimate Mean ± SE ([7]; bootstrap, 1000 simulations): 19.4 ± 0.792 L
V3/F, Bootstrap Median ([7]; bootstrap, 1000 simulations): 15.6 L
V3/F, Bootstrap parameter estimate Mean ± SE ([7]; bootstrap, 1000 simulations): 15.5 ± 0.822 L
σ ^2, Bootstrap Median ([7]; bootstrap, 1000 simulations): 0.135
σ ^2, Bootstrap parameter estimate Mean ± SE ([7]; bootstrap, 1000 simulations): 0.135 ± 0.00823
ω Ka ^2, Bootstrap Median ([7]; bootstrap, 1000 simulations): 2.37
ω Ka ^2, Bootstrap parameter estimate Mean ± SE ([7]; bootstrap, 1000 simulations): 2.60 ± 0.908
ω Q/F ^2, Bootstrap Median ([7]; bootstrap, 1000 simulations): 0.409
ω Q/F ^2, Bootstrap parameter estimate Mean ± SE ([7]; bootstrap, 1000 simulations): 0.414 ± 0.0686
ω Q/F‐V3/F ^2, Bootstrap Median ([7]; bootstrap, 1000 simulations): 0.302
ω Q/F‐V3/F ^2, Bootstrap parameter estimate Mean ± SE ([7]; bootstrap, 1000 simulations): 0.304 ± 0.0507
ω V2/F ^2, Bootstrap Median ([7]; bootstrap, 1000 simulations): 0.0633
ω V2/F ^2, Bootstrap parameter estimate Mean ± SE ([7]; bootstrap, 1000 simulations): 0.0648 ± 0.0188
ω V3/F ^2, Bootstrap Median ([7]; bootstrap, 1000 simulations): 0.251
ω V3/F ^2, Bootstrap parameter estimate Mean ± SE ([7]; bootstrap, 1000 simulations): 0.254 ± 0.0511
Reduction of AUCτ,ss in the fed group [7, 17]: 16.2%
Reduction of C max,ss in the fed group [7, 17]: 16.2%
Reduction of relative bioavailability in the fed group [7, 17]: 16.2%
σ ^2 (exponential error), residual variability, Estimate ([7]; final PopPK model): 0.136
ω CL/F‐V2/F ^2 (covariance, correlation variability), Estimate ([7]; final PopPK model): 0.0483
ω Ka ^2 (between-subject variability), Estimate ([7]; final PopPK model): 2.34
ω Q/F ^2 (between-subject variability), Estimate ([7]; final PopPK model): 0.411
ω Q/F‐V3/F ^2 (covariance, correlation variability), Estimate ([7]; final PopPK model): 0.307
ω V2/F ^2 (between-subject variability), Estimate ([7]; final PopPK model): 0.0638
ω V3/F ^2 (between-subject variability), Estimate ([7]; final PopPK model): 0.259
ω CL/F ^2 (between-subject variability), Estimate ([7]; final PopPK model, exponential error model): 0.0662
ALAG1 (absorption lag time), Estimate [7, 18]: 0.437 h
Ka (first-order absorption rate constant), Estimate [7, 18]: 3.43 h⁻¹
CLWGT (covariate for effect of body weight on CL/F), Estimate ([7]; final PopPK model, power function exponent, centered at 60.6 kg): 0.584
CLEGFR (covariate for effect of eGFR on CL/F), Estimate ([7]; final PopPK model, power function exponent, centered at 98.6 mL/min/1.73 m^2): 0.324
Vd/F ([7]; human, plasma, oral): 19.4 L
Structure (SMILES): Cc1nc(-c2ccc(OCC(C)C)c(C#N)c2)sc1C(=O)O [febuxostat]
Increase of AUCτ,ss vs normal renal function group [1, 10]: 52.5%
Steady‐state plasma C max,ss vs normal renal function group [1, 10]: did not differ noticeably
Increase of AUCτ,ss vs normal renal function group [1, 11]: 67.6%
Increase of C max,ss vs normal renal function group [1, 11]: 25.5%
Efficacy in pediatric patients compared with adults [2]: as effective
Tolerability in pediatric patients compared with adults [2]: well tolerated
Eliminated as unchanged drug through the urine [3]: < 5%
AUCinf lower in the fed group than in the fasted group [4]: 18%
C max lower in the fed group than in the fasted group [4]: 28%
Effect of sex on PK [5]: no notable effect
CL/F adjusted by body weight (post hoc estimate), males vs females ([6]; children or adults, Figure S2): no clear difference
Plasma protein binding rate [8]: approximately 99%
Solubility (in words) [9]: poorly soluble
